System: Fibroblast
Assay: Multiplex assay against human fibroblast
Type: toxicity, cell-based
Outline: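 Values for tubulin, mitochondrial-mass and membrane-permeability phenotypes are per cents of cells with healthy nuclei. These cells were identified by CellPathfinder machine-learning gating of live cells that had been stained at seeding with Hoechst33342, BioTracker Green Microtubule Cytoskeleton Dye, MitoTracker Red and Annexin V Alexa Fluor 680 and imaged on a CQ1 microscope at 37°C and 5% CO2 after compound addition. The gating first set Hoechst high-intensity objects apart from normal cells, then split normal cells into healthy, pyknosed or fragmented nuclei, and pyknosed cells into mitotic or apoptotic.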

[1] = 12 h, 1 µM, compound concentration 1 uM, replicate 1
[2] = 12 h, 1 µM, compound concentration 1 uM, replicate 2
[3] = 12 h, 10 µM, compound concentration 10 uM, replicate 1
[4] = 12 h, 10 µM, compound concentration 10 uM, replicate 2
[5] = 24 h, 1 µM, compound concentration 1 uM, replicate 1
[6] = 24 h, 1 µM, compound concentration 1 uM, replicate 2
[7] = 24 h, 10 µM, compound concentration 10 uM, replicate 1
[8] = 24 h, 10 µM, compound concentration 10 uM, replicate 2
[9] = 48 h, 1 µM, compound concentration 1 uM, replicate 1
[10] = 48 h, 1 µM, compound concentration 1 uM, replicate 2
[11] = 48 h, 10 µM, compound concentration 10 uM, replicate 1
[12] = 48 h, 10 µM, compound concentration 10 uM, replicate 2

O=C(O)CCC/C=C\CC1C(O)CC(O)C1/C=C/C(O)COc1cccc(Cl)c1 (centres undefined) [CLOPROSTENOL]
Population Apoptotic (%) [1]: 41% | Population Fragmented Nuclei (%) [1]: 15% | Population Healthy Nuclei (%) [1]: 68% | Population Hoechst High Intensity Objects (%) [1]: 0% | Population Membrane Permeable-Phenotype (%) [1]: 0% | Population Mitochondria Different-Phenotype (%) [1]: 2% | Population Mitotic Cells (%) [1]: 58% | Population Normal (%) [1]: 100% | Population Pyknosed Nuclei (%) [1]: 15% | Population Tubulin-Different-Phenotype (%) [1]: 22% | Total Cell Count [1]: 153 | Population Apoptotic (%) [2]: 20% | Population Fragmented Nuclei (%) [2]: 22% | Population Healthy Nuclei (%) [2]: 52% | Population Hoechst High Intensity Objects (%) [2]: 2% | Population Membrane Permeable-Phenotype (%) [2]: 8% | Population Mitotic Cells (%) [2]: 80% | Population Normal (%) [2]: 97% | Population Pyknosed Nuclei (%) [2]: 25% | Population Tubulin-Different-Phenotype (%) [2]: 52% | Total Cell Count [2]: 141 | Population Apoptotic (%) [3]: 38% | Population Fragmented Nuclei (%) [3]: 23% | Population Healthy Nuclei (%) [3]: 58% | Population Hoechst High Intensity Objects (%) [3]: 12% | Population Membrane Permeable-Phenotype (%) [3]: 0% | Population Mitochondria Different-Phenotype (%) [3]: 4% | Population Mitotic Cells (%) [3]: 61% | Population Normal (%) [3]: 87% | Population Pyknosed Nuclei (%) [3]: 18% | Population Tubulin-Different-Phenotype (%) [3]: 31% | Total Cell Count [3]: 212 | Population Apoptotic (%) [4]: 23% | Population Healthy Nuclei (%) [4]: 43% | Population Hoechst High Intensity Objects (%) [4]: 4% | Population Membrane Permeable-Phenotype (%) [4]: 11% | Population Mitochondria Different-Phenotype (%) [4]: 9% | Population Mitotic Cells (%) [4]: 76% | Population Normal (%) [4]: 95% | Population Pyknosed Nuclei (%) [4]: 34% | Population Tubulin-Different-Phenotype (%) [4]: 53% | Total Cell Count [4]: 105 | Population Apoptotic (%) [5]: 41% | Population Fragmented Nuclei (%) [5]: 19% | Population Healthy Nuclei (%) [5]: 62% | Population Hoechst High Intensity Objects (%) [5]: 0% | Population Membrane Permeable-Phenotype (%) [5]: 1% | Population Mitochondria Different-Phenotype (%) [5]: 3% | Population Mitotic Cells (%) [5]: 58% | Population Normal (%) [5]: 99% | Population Pyknosed Nuclei (%) [5]: 18% | Population Tubulin-Different-Phenotype (%) [5]: 26% | Total Cell Count [5]: 161 | Population Apoptotic (%) [6]: 18% | Population Fragmented Nuclei (%) [6]: 27% | Population Healthy Nuclei (%) [6]: 49% | Population Hoechst High Intensity Objects (%) [6]: 3% | Population Membrane Permeable-Phenotype (%) [6]: 7% | Population Mitochondria Different-Phenotype (%) [6]: 5% | Population Mitotic Cells (%) [6]: 81% | Population Normal (%) [6]: 96% | Population Pyknosed Nuclei (%) [6]: 23% | Population Tubulin-Different-Phenotype (%) [6]: 53% | Total Cell Count [6]: 144 | Population Apoptotic (%) [7]: 41% | Population Fragmented Nuclei (%) [7]: 24% | Population Healthy Nuclei (%) [7]: 57% | Population Hoechst High Intensity Objects (%) [7]: 12% | Population Membrane Permeable-Phenotype (%) [7]: 2% | Population Mitochondria Different-Phenotype (%) [7]: 3% | Population Mitotic Cells (%) [7]: 58% | Population Normal (%) [7]: 87% | Population Pyknosed Nuclei (%) [7]: 18% | Population Tubulin-Different-Phenotype (%) [7]: 24% | Total Cell Count [7]: 218 | Population Apoptotic (%) [8]: 59% | Population Fragmented Nuclei (%) [8]: 28% | Population Healthy Nuclei (%) [8]: 50% | Population Hoechst High Intensity Objects (%) [8]: 3% | Population Membrane Permeable-Phenotype (%) [8]: 7% | Population Mitotic Cells (%) [8]: 40% | Population Normal (%) [8]: 96% | Population Pyknosed Nuclei (%) [8]: 21% | Population Tubulin-Different-Phenotype (%) [8]: 57% | Total Cell Count [8]: 107 | Population Apoptotic (%) [9]: 65% | Population Fragmented Nuclei (%) [9]: 21% | Population Healthy Nuclei (%) [9]: 59% | Population Hoechst High Intensity Objects (%) [9]: 2% | Population Membrane Permeable-Phenotype (%) [9]: 2% | Population Mitochondria Different-Phenotype (%) [9]: 2% | Population Mitotic Cells (%) [9]: 34% | Population Normal (%) [9]: 97% | Population Pyknosed Nuclei (%) [9]: 19% | Population Tubulin-Different-Phenotype (%) [9]: 25% | Total Cell Count [9]: 156 | Population Apoptotic (%) [10]: 36% | Population Fragmented Nuclei (%) [10]: 37% | Population Healthy Nuclei (%) [10]: 43% | Population Hoechst High Intensity Objects (%) [10]: 3% | Population Membrane Permeable-Phenotype (%) [10]: 12% | Population Mitochondria Different-Phenotype (%) [10]: 10% | Population Mitotic Cells (%) [10]: 64% | Population Normal (%) [10]: 96% | Population Pyknosed Nuclei (%) [10]: 18% | Population Tubulin-Different-Phenotype (%) [10]: 63% | Total Cell Count [10]: 137 | Population Apoptotic (%) [11]: 46% | Population Fragmented Nuclei (%) [11]: 25% | Population Healthy Nuclei (%) [11]: 57% | Population Hoechst High Intensity Objects (%) [11]: 13% | Population Membrane Permeable-Phenotype (%) [11]: 0% | Population Mitochondria Different-Phenotype (%) [11]: 2% | Population Mitotic Cells (%) [11]: 53% | Population Normal (%) [11]: 86% | Population Pyknosed Nuclei (%) [11]: 16% | Population Tubulin-Different-Phenotype (%) [11]: 30% | Total Cell Count [11]: 205 | Population Apoptotic (%) [12]: 55% | Population Fragmented Nuclei (%) [12]: 41% | Population Healthy Nuclei (%) [12]: 49% | Population Hoechst High Intensity Objects (%) [12]: 8% | Population Membrane Permeable-Phenotype (%) [12]: 4% | Population Mitochondria Different-Phenotype (%) [12]: 4% | Population Mitotic Cells (%) [12]: 44% | Population Normal (%) [12]: 91% | Population Pyknosed Nuclei (%) [12]: 9% | Population Tubulin-Different-Phenotype (%) [12]: 61% | Total Cell Count [12]: 108
